Hits are enriched below; roughly 3% of the tested compounds scored in any of these assays.
MITF act = MITF TRPM1 promoter activation in melanoma cells. 0.75% of 300,000 active. activation, % at 12.5 µM. SK-MEL-5 TRPM1-promoter luciferase, 24 h; % of positive control, neutral wells = 0;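 active = mean activation of at least 80% with every replicate also reaching 80%; inconclusive = mean reaches 80% but some replicate falls short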;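 note: 0% = neutral control wells and 100% = parthenolide positive control wells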
NSD2 inh = blocks human histone methyltransferase NSD2 | NSD2 peptide methylation, AlphaScreen, 120 min | inhibition, % at 12.5 µM | 0.54% of 310,000 active | AID 743445; in the data active = inhibition above about 50%
Target sequence (O96028 whole entry, looked up): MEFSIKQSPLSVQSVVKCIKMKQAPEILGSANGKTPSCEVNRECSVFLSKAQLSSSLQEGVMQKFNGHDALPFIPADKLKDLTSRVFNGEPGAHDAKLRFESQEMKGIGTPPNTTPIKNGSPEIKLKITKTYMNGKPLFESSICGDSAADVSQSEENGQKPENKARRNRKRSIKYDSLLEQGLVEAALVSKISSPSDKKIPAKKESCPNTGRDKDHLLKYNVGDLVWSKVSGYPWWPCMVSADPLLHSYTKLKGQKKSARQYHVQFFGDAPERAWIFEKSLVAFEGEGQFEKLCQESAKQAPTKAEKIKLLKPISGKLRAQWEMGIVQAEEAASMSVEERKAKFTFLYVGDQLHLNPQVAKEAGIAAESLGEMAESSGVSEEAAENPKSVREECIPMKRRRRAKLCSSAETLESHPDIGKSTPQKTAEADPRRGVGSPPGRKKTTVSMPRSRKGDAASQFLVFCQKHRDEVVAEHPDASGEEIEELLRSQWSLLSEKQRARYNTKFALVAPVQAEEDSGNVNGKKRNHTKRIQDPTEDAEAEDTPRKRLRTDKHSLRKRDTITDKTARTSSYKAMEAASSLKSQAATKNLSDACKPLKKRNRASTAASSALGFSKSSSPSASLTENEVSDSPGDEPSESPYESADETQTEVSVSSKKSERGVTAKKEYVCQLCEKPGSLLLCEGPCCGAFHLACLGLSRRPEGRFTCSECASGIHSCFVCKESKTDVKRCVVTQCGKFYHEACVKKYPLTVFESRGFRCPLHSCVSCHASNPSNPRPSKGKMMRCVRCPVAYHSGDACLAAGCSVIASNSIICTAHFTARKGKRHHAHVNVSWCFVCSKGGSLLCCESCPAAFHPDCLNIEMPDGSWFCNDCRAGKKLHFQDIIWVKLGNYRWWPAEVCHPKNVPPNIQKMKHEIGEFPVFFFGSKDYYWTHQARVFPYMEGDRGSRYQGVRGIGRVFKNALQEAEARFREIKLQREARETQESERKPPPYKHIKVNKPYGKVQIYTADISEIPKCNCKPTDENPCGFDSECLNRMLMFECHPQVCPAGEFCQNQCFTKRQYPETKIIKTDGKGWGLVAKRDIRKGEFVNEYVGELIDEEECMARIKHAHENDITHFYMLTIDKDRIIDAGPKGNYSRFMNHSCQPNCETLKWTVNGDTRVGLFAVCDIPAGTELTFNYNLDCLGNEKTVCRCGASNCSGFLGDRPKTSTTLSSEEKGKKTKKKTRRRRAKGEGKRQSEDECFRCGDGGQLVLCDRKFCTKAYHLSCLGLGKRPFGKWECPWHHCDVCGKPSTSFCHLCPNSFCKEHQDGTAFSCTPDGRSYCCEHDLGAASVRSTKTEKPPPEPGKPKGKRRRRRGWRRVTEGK
CASP6 VEID inh = inhibitors of human caspase-6; inhibition, % at 12.5 µM; AID 686996; 0.53% of 350,000 active; purified caspase-6, Z-VEID-R110 cleavage fluorescence; P55212;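 active = mean inhibition across replicates at least about 35%, with every replicate also reaching that limit, limit read from the data; inconclusive = only one of the two criteria met; inactive = neither criterion met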;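 note: 0% = median of neutral control wells and 100% = no fluorescence left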
XiGFP reactiv = reactivates the inactive X chromosome in mouse fibroblasts; XiGFP mouse fibroblasts, % GFP-positive cells imaging, 3 d; cells co-treated with 5-aza-dC sensitizer; scaled so ellipticine positive control = 100%; activation, % at 7.58 µM; 0.055% of 360,000 active;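 active = mean normalized replicate activation at least 10% and every replicate at or above 10%; inconclusive = only one of the two criteria met; inactive = mean below 10% and not all replicates reach 10%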;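 note: 0% = median of on-plate neutral control wells and 100% = ellipticine 6 µM median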
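System: 68-5-11 XiGFP fibroblast line; Timing: 3 days compound exposure; Compound dosing: one concentration, pinned; Benchmarks: positive control ellipticine, 6 µM final; Buffer or medium: DMEM containing 5-aza-dC.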
esBAF inh = blocks esBAF chromatin remodeling in mouse ES cells; AID 602393; Bmi1-luciferase knock-in reporter, 24 h; 100% = twice the neutral-well signal; 2% of 350,000 active; reporter increase, % at 12.5 µM; in the data active = activation above about 40%; inconclusive = no clear call, values can overlap the other calls;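 note: 0% = median of the plate's neutral control wells and 100% = double that signal; a rise in the Bmi1 reporter signal indicates esBAF inhibition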
Wnt act = activators of Wnt/beta-catenin signaling. Wnt/beta-catenin reporter cell assay, activator, plate reader. activation, % at 9.35 µM. 1.2% of 300,000 active. AID 743398; in the data active = activation above about 30%, passing the limit was not always enough; inconclusive = no clear call, values can overlap the other calls;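 note: 0% = neutral control wells and 100% = positive control wells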
Numbers without * were called inactive; ? = inconclusive; / = no result shown.

SMILES	MITF act	NSD2 inh	CASP6 VEID inh	XiGFP reactiv	esBAF inh	Wnt act
O=C(Nc1ccc(Cl)c(Cl)c1)c1cccnc1	/	-1.1	1.4	0.0	28.1	-1.3
CN(C)c1ccc(NC(=S)NC(=O)/C=C/c2ccc(Cl)cc2)cc1	57.0	0.9	/	/	45.7*	26.8
COC(=O)C(=O)C1CCc2c(Cl)cc(OC)c(OC)c2C1=O (stereo not drawn)	-9.7	/	78.5*	0.8	/	-0.5
O=C(Nc1nc(-c2cccs2)cs1)c1ccc(Cl)s1	41.2	/	2.9	1.1	32.7	13.3
O=C(Nc1ccccc1C(F)(F)F)c1cc2ccccc2o1	56.0	-3.1	0.7	0.0	51.5*	14.3
CO[C@@H]1CN(C)C(=O)c2cc(NS(C)(=O)=O)ccc2OC[C@@H](C)N(C(=O)C2CCC2)C[C@H]1C	/	/	0.6	-0.1	-0.2	/
COc1ccc(C(=O)Nc2cccc3c2CCCC3)c(OC)c1	/	1.9	-5.3	0.0	/	36.4*
COc1ccc(-n2c(C)c3c(OC)cccc(=O)c3c2C)cc1	-2.6	8.9	/	/	1.0	/
COc1ccc(OCC(=O)Nc2cccc(-c3nc4ccccc4o3)c2)cc1	/	-0.1	/	/	51.4*	/
CC(C)Cc1ccc(/C=C/C(=O)NC2CC2)cc1	79.6	-2.2	-0.3	-0.1	49.2*	53.6*
COc1cc(C(=O)Nc2ccc(NC(=O)c3ccco3)nc2)cc(OC)c1OC	-1.8	-0.5	/	/	-5.4	-5.0
COc1cc(/C=C2\CC/C(=C\c3cc(OC)c(OC)c(OC)c3)C2=O)cc(OC)c1OC	-18.2	2.0	-0.1	0.2	/	/
O=C(Nc1ccc2c(c1)OCCO2)N1CCN(Cc2ccccc2)CC1	58.9	2.1	3.2	-0.1	55.3*	24.6
C[C@@H]1CCCCO[C@H](CN(C)C(=O)NC2CCCCC2)[C@H](C)CN([C@H](C)CO)C(=O)c2cc(NS(C)(=O)=O)ccc2O1	/	/	/	0.0	1.7	/
CCN1C(=O)S/C(=C\c2ccc(N3CCOCC3)cc2C)C1=O	66.4	0.1	/	/	55.4*	81.3*
Cc1ccn2c(Cc3ccccc3)c(-c3ccc(F)cc3)nc2c1	/	/	2.1	0.3	44.7*	11.5
O=C(NNC(=O)c1ccc(NC(=O)c2ccccc2)cc1)c1ccc(F)cc1	-7.8	0.9	0.2	0.0	-5.5	-1.1
C[C@H](CO)N1C[C@H](C)[C@H](CN(C)C(=O)c2ccncc2)Oc2cc(/C=C/c3ccccc3)ccc2S1(=O)=O	/	/	3.9	-0.7	-1.6	/
O=C(NC(=S)Nc1ccccn1)c1ccc(-c2ccccc2)cc1	116.5*	-3.5	-4.5	0.0	/	-0.9
C[C@H](CO)N1C[C@H](C)[C@@H](CN(C)C(=O)Nc2cc(F)ccc2F)Oc2cc(/C=C/c3ccccc3)ccc2S1(=O)=O	/	/	-1.6	-0.2	-0.7	/
CC(=O)Nc1ncc(Cc2cccc(Cl)c2)s1	10.2	0.3	-2.3	0.0	/	8.3
CCOC(=O)[C@H]1[C@H]2COc3ccc(Cl)cc3[C@@H]2N2C(=O)CN(Cc3ccc(C)cc3)C(=O)[C@@]12C	13.3	/	39.7*	0.0	-8.4	-1.6
C[C@H](CO)N1C[C@H](C)[C@@H](CN(C)Cc2ccc(Cl)c(Cl)c2)OCCCC[C@H](C)Oc2ccc(NS(=O)(=O)c3ccc(Cl)cc3)cc2C1=O	/	/	-0.8	0.6	-0.6	/
O=C1C2C3C=CC(C4CC34)C2C(=O)N1/N=C/c1ccc([N+](=O)[O-])s1 (stereo not drawn)	19.5	-0.7	-0.3	0.3	/	12.3
COc1ccccc1CNC(=O)C[C@H]1CC[C@H]2[C@@H](COC[C@H](O)CN2C(=O)Nc2ccc(Cl)cc2)O1	/	/	-1.9	0.2	33.6	/
SMILES	MITF act	NSD2 inh	CASP6 VEID inh	XiGFP reactiv	esBAF inh	Wnt act
Cc1ccc(/C=C/C(=O)c2ccc(N3CCOCC3)cc2)s1	91.5*	0.9	-0.6	0.1	/	10.9
CSc1cccc(NC(=O)c2[nH]c(C)c(C(C)=O)c2C)c1	133.1*	27.9	2.5	-0.1	64.6*	19.0
CC(=O)N1CC2(C1)[C@@H](c1ccc(-c3ccc(C#N)cc3)cc1)[C@@H](CO)N2C(C)=O	/	/	/	0.2	/	/
Cc1ccccc1-c1nc2ccccc2[nH]1	56.6	-3.3	/	/	57.7*	/
CN(C)C(=O)c1cccc(-c2ccc3c(c2)[C@H]2[C@H](CCN2C(=O)c2ccccc2)[C@@H](CO)N3C)c1	/	/	-1.3	0.2	-4.4	/
COc1ccc2c3c(n(C)c2c1)[C@H](CO)N(C)CC31CCN(S(=O)(=O)c2cccs2)CC1	/	/	/	0.0	/	/
Cc1ccc(NC(=O)CCOc2ccccc2)cc1	90.2*	-2.6	-2.5	0.0	55.9*	24.4
Clc1ccccc1-c1nc2ccccc2[nH]1	/	-2.4	0.6	0.0	/	47.7*
Cc1ccc(C(=O)c2oc3ccccc3c2N)cc1	32.2	-4.1	/	/	87.6*	/
COc1cc(OC)c(C(=O)NC2CCCc3ccccc32)cc1OC (stereo not drawn)	-6.0	0.4	0.8	0.0	-0.4	-1.2
NNC(=O)c1ccc(Cn2cc(Cl)cn2)cc1	-14.1	-1.3	/	/	-2.8	/
Cn1cnc2cc(NC(=O)COc3ccccc3)ccc21	65.8	-0.8	-0.1	0.0	42.7*	12.3
C[C@@H]1CN([C@H](C)CO)C(=O)CCCn2cc(nn2)CO[C@@H]1CN(C)S(=O)(=O)c1ccc(Cl)cc1	/	/	0.0	0.0	1.8	/
O=C1C(=NO)CCc2ccccc21	-22.0	77.2*	67.9*	0.0	8.3	0.4
O=C(COC(=O)c1cccc(Cl)c1Cl)NC1CCCC1	11.8	-9.6	-0.7	-0.1	7.1	-0.3
c1ccc(CCn2nnc3ccccc32)cc1	97.8*	2.8	-0.3	-0.2	31.2	54.1*
CCCC(=O)Nc1ccc2c(c1)OC[C@H](C)N(CC1CCCC1)C[C@H](C)[C@@H](OC)CN(C)C2=O	/	/	-1.5	0.0	1.4	/
CN1CCN(c2nc(-c3cc4ccccc4o3)cs2)CC1	30.4	-3.4	/	-0.1	/	/
COc1ccc2[nH]c3c(c2c1)CCn1c-3nc2ccccc2c1=O	28.2	/	/	/	-13.7	40.8*
Cc1noc(C)c1COc1ccccc1C(=O)N(C)Cc1ccco1	-0.6	0.8	0.6	0.2	-1.5	37.8*
COc1cc(O)c2c(=O)c(-c3ccc(O[C@@H]4O[C@H](CO)[C@@H](O)[C@H](O)[C@H]4O)cc3)coc2c1	73.3	3.8	8.5	0.0	24.6	35.5*
Cc1cc(C)c(O)c(-c2cc(C(=O)Nc3cccnc3)[nH]n2)c1	34.9	0.5	2.1	-0.1	/	21.8
C[C@@H]1CN([C@H](C)CO)C(=O)Cc2cc(NS(=O)(=O)c3ccc(Cl)cc3)ccc2O[C@@H]1CN(C)Cc1ccc(Cl)c(Cl)c1	/	/	/	-0.2	7.7	/
COc1ccc2nc3oc(C(=O)N4CCCCC4)cc3cc2c1	84.0*	-10.8	/	/	?	?
C[C@H]1CN([C@@H](C)CO)C(=O)c2cc(NC(=O)CCCCCC(=O)Nc3ccccc3N)ccc2O[C@@H]1CN(C)S(=O)(=O)c1cn(C)cn1	/	/	-1.2	0.4	/	/
Cc1ccc2c(CN3CCC(C)CC3)cc(=O)oc2c1C	93.5*	0.8	0.0	0.0	?	3.7
O=C1/C(=C/c2cccs2)Cc2ccccc21	17.5	-3.6	/	0.2	17.2	?
C[C@@H]1C(=O)N[C@@H](c2ccc(F)cc2)CC=CC[C@H](C)Oc2ccccc2C(=O)N1C (mixture of isomers)	/	/	/	0.0	/	/
CCNC(=O)C[C@H]1CC[C@H]2[C@H](COc3ccc(NC(=O)Nc4ccccc4OC)cc3C(=O)N2C)O1	/	/	0.2	0.1	-3.7	/
